Columns and labels:
Assay type in all cases: functional
[1] = test system: Plasmodium yoelii nigeriensis; assay: Antimalarial activity against multidrug-resistant Plasmodium yoelii nigeriensis in mice (Mus musculus) at 96 mg/kg/day peroral dose after 4 days; settings: route oral
Method in brief: (§1)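 Colony-bred Swiss mice (25 ± 1 g) were given 1 × 10⁶ parasitized RBC on day 0. Groups of five were dosed orally from day 0 to 3 in two divided doses daily, 0.1 mL per dose, in groundnut oil (hemisuccinates in 5% NaHCO₃). Parasitemia was read from thin blood smears on days 4–28. % suppression = [(C − T)/C] × 100 against untreated controls. β-Arteether served as positive control.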

[2] = test system: Plasmodium yoelii nigeriensis; assay: Antimalarial activity against multidrug-resistant Plasmodium yoelii nigeriensis in mice (Mus musculus) at 24 mg/kg/day peroral dose after 4 days; settings: route oral; method in brief: as §1
[3] = test system: Plasmodium yoelii nigeriensis; assay: Antimalarial activity against multidrug-resistant Plasmodium yoelii nigeriensis in mice (Mus musculus) at 48 mg/kg/day peroral dose over 4 days; settings: route oral; method in brief: as §1
[4] = test system: Plasmodium yoelii nigeriensis; assay: Antimalarial activity against multidrug-resistant Plasmodium yoelii nigeriensis in mice (Mus musculus) at 30 mg/kg/day peroral dose after 4 days; settings: route oral
[5] = test system: Plasmodium yoelii nigeriensis; assay: Antimalarial activity against multidrug-resistant Plasmodium yoelii nigeriensis in mice (Mus musculus) at 100 mg/kg/day peroral dose after 4 days; settings: route oral
Mus musculus = assay: Survival of mouse at 48 mg/kg/day, po after 28 days
Method in brief: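 Swiss mice (25 ± 1 g) were infected with 1 × 10⁶ parasitized RBC on day 0. Five mice per dose were treated orally on days 0–3, twice daily, in groundnut oil or 5% NaHCO₃. Parasitemia was followed by thin smears to day 28. Protection is the percentage of treated mice surviving beyond day 28. β-Arteether served as positive control.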

| SMILES | Activity [1] | further results |
| --- | --- | --- |
| C=C(c1ccc2ccccc2c1)C1COC2(CCC(=O)CC2)OO1 (centres undefined) | 15% | – |
| C=C(c1ccccc1)C1COC2(CCC(=O)CC2)OO1 (centres undefined) | 7% | – |
| CCO[C@H]1O[C@@H]2O[C@@]3(C)CC[C@H]4[C@H](C)CC[C@@H]([C@H]1C)[C@@]24OO3 [ARTEMOTIL] | – | Activity [2]: 100%; Activity [3]: 100% |
| C=C(c1ccccc1)C1COC2(CCC(C)(O)CC2)OO1 (centres undefined) | 92% | – |
| C=C(c1ccc(C2CCCCC2)cc1)C1COC2(CCC(=O)CC2)OO1 (centres undefined) | 100% | – |
| CCCCN(CCCC)CCC(O)c1cc2c(Cl)cc(Cl)cc2c2cc(C(F)(F)F)ccc12 (centres undefined) [HALOFANTRINE] | – | Activity [4]: 100%; Activity [5]: 100% |
| C=C(c1ccc(Cl)cc1)C1COC2(CCC(=C(C)C(=O)OCC)CC2)OO1 (centres undefined) | 87% | – |
| C=C(c1ccc(Cl)cc1)C1COC2(CCC(O)(CC(=O)OCC)CC2)OO1 (stereo in doubt; 26a) | 31% | – |
| C=C(c1ccccc1)C1COC2(CCC(O)(CC(=O)OCC)CC2)OO1 (stereo in doubt; 24a) | 87% | – |
| C=C(c1ccc(-c2ccccc2)cc1)C1COC2(CCC(=CC(=O)OCC)CC2)OO1 (centres undefined) | 100% | Activity [3]: 93% |
| C=C(c1ccccc1)C1COC2(CCC(=CC(=O)OCC)CC2)OO1 (centres undefined) | 100% | Activity [2]: 99%; Activity [3]: 100% |
| C=C(c1ccc(OC)cc1)C1COC2(CCC(=CC(=O)OCC)CC2)OO1 (centres undefined) | 100% | Activity (Mus musculus): 40%; Activity [3]: 100% |
| C=C(c1ccc(Cl)cc1)C1COC2(CCC(O)(CC(=O)OCC)CC2)OO1 (stereo in doubt; 26b) | 74% | – |
| C=C(c1ccccc1)C1COC2(CCC(O)CC2)OO1 (centres undefined) | 78% | – |
| CCN(CC)CCCC(C)Nc1ccnc2cc(Cl)ccc12 (centres undefined) [CHLOROQUINE] | – | Activity [4]: 100%; Activity [5]: 100% |
| C=C(c1ccc(C)cc1)C1COC2(CCC(OC(=O)CCC(=O)O)CC2)OO1 (centres undefined) | 97% | – |
| C=C(c1ccc(Cl)cc1)C1COC2(CCC(=O)CC2)OO1 (centres undefined) | 18% | – |
| C=C(c1ccc(OC)cc1)C1COC2(CCC(=C(C)C(=O)OCC)CC2)OO1 (centres undefined) | 18% | – |
| C=C(c1ccc(-c2ccccc2)cc1)C1COC2(CCC(O)(CC(=O)OCC)CC2)OO1 (stereo in doubt; 25a) | 93% | – |
| C=C(c1ccc2ccccc2c1)C1COC2(CCC(=C(C)C(=O)OCC)CC2)OO1 (centres undefined) | 97% | – |
| C=C(c1ccc(C)cc1)C1COC2(CCC(=O)CC2)OO1 (centres undefined) | 7% | – |

| SMILES | Activity [1] | further results |
| --- | --- | --- |
| C=C(c1ccccc1)C1COC2(CCC(O)(CC(=O)OCC)CC2)OO1 (stereo in doubt; 24b) | 37% | – |
| C=C(c1ccc(-c2ccccc2)cc1)C1COC2(CCC(O)CC2)OO1 (centres undefined) | 91% | – |
| C=C(c1ccc(-c2ccccc2)cc1)C1COC2(CCC(=O)CC2)OO1 (centres undefined) | 92% | – |
| OC(c1cc(C(F)(F)F)nc2c(C(F)(F)F)cccc12)C1CCCCN1 (centres undefined) [MEFLOQUINE] | – | Activity [4]: 100%; Activity [5]: 100% |
| C=C(c1ccc(C)cc1)C1COC2(CCC(=C(C)C(=O)OCC)CC2)OO1 (centres undefined) | 100% | – |
| C=C(c1ccc(OC)cc1)C1COC2(CCC(=O)CC2)OO1 (centres undefined) | 32% | – |
| C=C(c1ccc(Cl)cc1)C1COC2(CCC(OC(=O)CCC(=O)O)CC2)OO1 (centres undefined) | 39% | – |
| C=C(c1ccc(Cl)cc1)C1COC2(CCC(=CC(=O)OCC)CC2)OO1 (centres undefined) | 100% | Activity [2]: 100%; Activity [3]: 100% |
| C=C(c1ccc2ccccc2c1)C1COC2(CCC(=CC(=O)OCC)CC2)OO1 (centres undefined) | 100% | Activity [2]: 100%; Activity [3]: 100% |
| C=C(c1ccccc1)C1COC2(CCC(O)(c3ccccc3)CC2)OO1 (centres undefined) | 95% | – |
| C=C(c1ccc(Cl)cc1)C1COC2(CCC(O)CC2)OO1 (centres undefined) | 74% | – |
| C=C(c1ccc(C2CCCCC2)cc1)C1COC2(CCC(=C(C)C(=O)OCC)CC2)OO1 (centres undefined) | 100% | – |
| C=C(c1ccccc1)C1COC2(CCC(=C(C)C(=O)OCC)CC2)OO1 (centres undefined) | 39% | – |
| C=C(c1ccc(C2CCCCC2)cc1)C1COC2(CCC(=CC(=O)OCC)CC2)OO1 (centres undefined) | 100% | Activity (Mus musculus): 40%; Activity [3]: 100% |
| C=C(c1ccc(C)cc1)C1COC2(CCC(O)CC2)OO1 (centres undefined) | 37% | – |
| C=C(c1ccccc1)C1COC2(CCC(OC(=O)CCC(=O)O)CC2)OO1 (centres undefined) | 82% | – |
| C=C(c1ccc(-c2ccccc2)cc1)C1COC2(CCC(O)(CC(=O)OCC)CC2)OO1 (stereo in doubt; 25b) | 97% | – |
| C=C(c1ccc(-c2ccccc2)cc1)C1COC2(CCC(OC(=O)CCC(=O)O)CC2)OO1 (centres undefined) | 99% | – |
| C=C(c1ccc(C)cc1)C1COC2(CCC(=CC(=O)OCC)CC2)OO1 (centres undefined) | 100% | Activity [2]: 100%; Activity [3]: 100% |
| C=C(c1ccc(-c2ccccc2)cc1)C1COC2(CCC(=C(C)C(=O)OCC)CC2)OO1 (centres undefined) | 100% | Activity [3]: 100% |
